# SKKanGAS inh: S. pyogenes SKKanGAS growth inhibitors in kanamycin, primary screen, streptokinase expression inhibitor project, SKKanGAS strain, BacTiter-Glo luminescence; inhibition, % at 7.5 µM; 6 h; actives 1.3% (n = 300,000);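 active = mean replicate score, as percent of positive control median, at least 50; inconclusive = mean below 50 but one replicate at or above 50; inactive = mean and every replicate below 50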;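 also: strain carries kanamycin resistance gene driven by streptokinase promoter and grows in 40 µg/ml kanamycin; loss of luminescence reflects streptokinase promoter inhibition or plain growth inhibition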
# Rtt109 HAT inh: inhibitors of C. albicans Rtt109/Vps75 HAT, primary screen, biochemical, ThioGlo CoA-SH fluorescence, plate reader | inhibition, % at 34.9 µM | purified Rtt109/Vps75, 4 h | actives 0.16% (n = 330,000) | AID 540336, 2011 | Histone acetyltransferase RTT109 (Candida albicans (strain SC5314 / ATCC MYA-2876)), …;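 active = inhibition of at least 50% in every replicate; inconclusive = best replicate reaches 50% inhibition but some replicates fall short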
# Target sequence (Q5AAJ8 whole entry, looked up): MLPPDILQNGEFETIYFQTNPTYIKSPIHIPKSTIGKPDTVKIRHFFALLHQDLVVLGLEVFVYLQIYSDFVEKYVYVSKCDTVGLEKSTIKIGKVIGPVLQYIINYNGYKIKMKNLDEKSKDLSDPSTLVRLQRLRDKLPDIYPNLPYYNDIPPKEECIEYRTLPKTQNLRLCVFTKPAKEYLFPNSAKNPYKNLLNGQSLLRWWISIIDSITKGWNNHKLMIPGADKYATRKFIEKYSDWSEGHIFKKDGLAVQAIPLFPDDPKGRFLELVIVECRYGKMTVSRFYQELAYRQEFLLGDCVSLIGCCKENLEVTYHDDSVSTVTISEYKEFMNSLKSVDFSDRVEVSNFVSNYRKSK
# PfHsp90 set2: growth inhibition of PfHsp90-expressing yeast, primary screen, antimalarial PfHsp90 inhibitor project, S. cerevisiae, BacTiter-Glo luminescence, single point, set 2; actives 0.32% (n = 310,000); inhibition, % at 9.4 µM; BacTiter-Glo ATP, 48 h; yeast lacking PDR1 and PDR3 efflux regulators;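 active = every replicate shows inhibition above about 80%, whatever the replicate mean, limit read from the data; inconclusive = mean inhibition reaches the set limit but some replicate falls short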
# CSC inhib: cancer stem cell viability inhibitors, primary screen, luminescence; cancer stem cell-like cells viability; inhibition, % at 7.5 µM; actives 1.1% (n = 300,000); in the data active = inhibition above about 75%; inconclusive = no clear call, values can overlap the other calls; tested in HMLE shEcad cells
# PglD inh: C. jejuni PglD acetyltransferase inhibitors, primary screen, biochemical, DTNB colorimetric, single point | purified PglD enzyme, DTNB colorimetric CoA detection | inhibition, % at 12.5 µM | actives 0.098% (n = 360,000) | UDP-N-acetylbacillosamine N-acetyltransferase PglD (Campylobacter jejuni) | AID 602405, 2012; in the data active = inhibition above about 16%, passing the limit was not always enough; inconclusive = no clear call, values can overlap the other calls
# FN deposition inh: inhibitors of fibronectin matrix deposition, primary screen, AH1F cells, Alexa488-fibronectin fluorescence, plate reader; AH1F fibroblasts, overnight; inhibition, % at 12.6 µM; actives 0.086% (n = 350,000); AID 743247, 2014;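 active = mean inhibition across replicates of 30% or more, regardless of how many single replicates reach that level; inconclusive = mean under 30% yet at least half of replicates reach 30%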
#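 Material: AH1F fibroblasts assembling fluorescent fibronectin matrix; amount: 10000 AH1F cells/well; medium: DMEM, 2% serum; reagent: Alexa488-fibronectin, 24 nM final in well; dosing: single compound dose, delivered by pin transfer; incubation: 1 h adhesion, overnight exposure; detection: fluorescence after three HBSS washes, excitation 485 nm, emission 525 nm; measure: fibronectin deposition inhibition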
# Numbers stand for hits; – = inactive; ? = inconclusive; · = no result given. An excerpt weighted towards active compounds, which were near 1.7% of everything screened.
SMILES,SKKanGAS inh,Rtt109 HAT inh,PfHsp90 set2,CSC inhib,PglD inh,FN deposition inh
CCN(CC)CCCNc1nc2cc(OC)c(OC)cc2c2nc(-c3cccnc3)nn12,–,79,–,–,–,–
CCOc1ccc(S(=O)(=O)NC2CCCCCC2)cc1,–,–,–,–,·,–
Cc1cc(Oc2ccc(-c3ccccc3)cc2)nc(N2CCOCC2)n1,54.0,–,–,–,–,·
CCC(=O)Nc1ccc2c(c1)OC[C@@H](C)N(C(=O)CC1CC1)C[C@H](C)[C@H](OC)CN(C)C2=O,·,·,·,·,·,–
COc1ccc(S(=O)(=O)N[C@H]2CC[C@H](CCNC(=O)Cc3ccccn3)O[C@H]2CO)cc1,·,·,·,·,·,–
CSc1ccccc1C(=O)C1CCCN(C(=O)CCc2cccnc2)C1 (centres undefined),–,–,–,–,–,44.6
Cc1ccc(-c2ccc3c(c2)O[C@H](CN(C)C(=O)C2CCC2)[C@H](C)CN([C@@H](C)CO)S3(=O)=O)cc1,·,·,·,·,–,·
Cc1cc(C)c2nc(-c3ccccn3)cc(C(=O)Nc3ccc(S(=O)(=O)Nc4onc(C)c4C)cc3)c2c1,64,–,–,–,·,·
O=C(Nc1nnc(-c2ccc(Br)cc2)o1)c1cccc(N2C(=O)CCC2=O)c1,87.6,–,·,–,–,–
C#CCOCCOCCOCCNc1nc(N2CCN(C(=O)CCCCCCCCCCNC(=O)[C@H]([C@@H](C)CC)n3cc(CCCCN=C(N)N)nn3)CC2)nc(N2CCN(C(=O)CCCCCCCCCCNC(=O)[C@H](CO)n3cc(CCCCCN)nn3)CC2)n1,·,87.1,–,–,–,·
CCCC(=O)NC(c1ccc(OC)cc1)c1ccc2cccnc2c1O (centres undefined),–,–,·,119.2,·,–
O=C(NCCCCc1ccccc1)c1ccc(Br)cc1,–,–,112,–,–,–
CCC(=O)NC(c1cccs1)c1cc(Cl)c2ccccc2c1O (centres undefined),·,–,–,–,–,–
CCOC(=O)c1sc2nccc(N(C)C)c2c1N=CNOCc1c(F)cccc1Cl,52,–,–,–,·,·
COC(=O)c1c(NC(C)=O)sc2c1CCCC2,–,–,–,–,–,·
CCCCN(C(=O)C1CCCC1)c1c(N)n(Cc2ccccc2)c(=O)[nH]c1=O,·,–,–,–,–,·
Cc1ccc(NNC(=O)c2ccno2)cc1Cl,–,–,–,97,–,–
C[C@@H]1CN([C@H](C)CO)S(=O)(=O)c2ccc(C#CC3(O)CCCC3)cc2O[C@H]1CN(C)C(=O)c1cccnc1,·,·,·,·,–,·
CCC1SC(C)C/C(=N/NC(N)=O)C1C (centres undefined),–,–,–,–,–,–
CC(C)N(C(=O)CSc1nc2ccccc2n1-c1ccccc1)C(C)C,–,–,–,78,–,·
CCCOc1ccc(C(=O)NC(=S)NNC(=O)c2c(-c3ccccc3)noc2C)cc1,100.3,–,–,–,–,–
C[C@H]1CC(=O)N[C@H](c2ccccc2)C/C=C\C[C@H](c2ccc3c(c2)OCO3)NC1=O,·,·,·,·,·,–
O=C1c2ccccc2C(=O)N1c1ncc(Cc2ccc(Cl)cc2)s1,·,–,–,–,·,–
COc1ccc(-c2cc(C(F)(F)F)c3c(n2)sc2c(O)cc(=O)[nH]c23)c(OC)c1,55,–,–,–,·,–
O=C(Nc1ccc(C(F)(F)F)cc1)N1CCN(c2ccnc3cc(Cl)ccc23)CC1,53,–,–,89,–,–
SMILES,SKKanGAS inh,Rtt109 HAT inh,PfHsp90 set2,CSC inhib,PglD inh,FN deposition inh
Oc1c(C(Nc2ccccn2)c2cccnc2)cc(Cl)c2cccnc12 (centres undefined),94.7,–,103.0,–,·,–
COc1ccc(CCn2c(=S)[nH]c3ccc(N4CCOCC4)cc3c2=O)cc1OC,–,–,–,–,–,·
O=C(N/N=C/c1cc(Br)cc(Br)c1O)c1cccc(N2CCCC2=O)c1,88,·,–,–,–,·
c1ccc2[nH]c(SCc3cn4cccnc4n3)nc2c1,–,–,–,·,·,31.2
CCN1[C@H](C(=O)OC)[C@@H](CO)[C@@H]2Cn3c(ccc(-c4cncnc4)c3=O)[C@@H]21,·,·,·,·,–,·
COc1cc(NS(=O)(=O)c2ccc(C)cc2)c2ncccc2c1,82,–,·,–,·,·
COC(=O)c1c(NC(NC(=O)C(C)C)C(Cl)(Cl)Cl)sc2c1CCCC2 (centres undefined),58,–,–,·,·,–
CC(=O)OCn1ncc(N2CCOCC2)c(Br)c1=O,–,–,–,–,–,–
CCS(=O)(=O)c1ncc(Cl)c(C(=O)Nc2ccc(C)cc2)n1,–,–,–,119,–,–
C[C@@H]1CN([C@@H](C)CO)C(=O)c2cc(-c3cncnc3)cnc2O[C@@H]1CN(C)C(=O)Cc1ccccn1,·,·,·,·,–,–
C#CCOCCOCCOCCNc1nc(N2CCN(C(=O)CCCCCCCCCCNC(=O)[C@H]([C@@H](C)CC)n3cc(CCCCCN)nn3)CC2)nc(N2CCN(C(=O)CCCCCCCCCCNC(=O)[C@@H]([C@H](C)CC)n3cc(CCCCCN)nn3)CC2)n1,·,·,·,166.6,·,·
Cc1ccc(O)c(NC(=S)NC(=O)Cc2ccc(Cl)cc2)c1,–,–,–,–,–,–
C=C(C)Cn1c2ccc(NC(=O)NCC)cc2c(=O)n1C,·,·,·,·,–,–
O=C(NCc1ccccn1)[C@@H]1[C@@H](CO)[C@@H]2Cn3c(ccc(C4=CCCC4)c3=O)[C@H]1N2Cc1cccnc1,·,·,·,·,–,·
CCN(CC)c1nc(Nc2ccc([N+](=O)[O-])cc2)nc(N(CC)CC)n1,65,–,–,–,–,–
COc1cc(C(c2nnnn2C(C)(C)C)N2CCN(c3nc4ccccc4s3)CC2)ccc1O (centres undefined),–,66,–,–,–,·
CCCCC(=O)NC(c1ccc([N+](=O)[O-])cc1)c1c(O)ccc2ccccc12 (centres undefined),–,–,–,–,–,–
CCc1ccc2[nH]c(O)c(N=Nc3nc(-c4ccccc4)cs3)c2c1,52.7,–,–,–,·,·
CCN1C(=O)C(=Cc2cccc(OC)c2Oc2ccc([N+](=O)[O-])cc2[N+](=O)[O-])SC1=S,–,–,–,77,–,–
COC(=O)NCc1ccc(CNC(=O)OC)cc1,–,–,–,–,–,·
O=C(Nc1ccc2c(c1)[C@@H]1C[C@@H](CC(=O)N3CCOCC3)O[C@H](CO)[C@@H]1O2)C1CCOCC1,·,·,·,·,–,–

# Screens as filed in PubChem BioAssay.
